≈ marks a conversion by molar mass, not a printed value. Calls of active or inactive are those of the source. No cut-off for these calls is given here.
Assays:
Erwinia amylovora [1] = assay: Bactericidal activity against Erwinia amylovora 295/93 assessed as growth inhibition in King's B full medium measured at pH 7.2 after overnight incubation by suspension culture assay; assay type: functional
In short: (§1)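 Growth inhibition in suspension culture in King's B medium (peptone, K2HPO4, MgSO4, glycerol; pH 7.2). Overnight culture diluted to OD600 0.2, compound added from stocks in ethanol or DMSO (up to 5% v/v) beside solvent controls; 28 °C, 200 rpm; OD600 read at 0–8 h every 2 h and at 15 or 24 h. MIC = lowest concentration giving complete growth inhibition after overnight incubation; at least triplicate.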

Erwinia amylovora [2] = assay: Bactericidal activity against Erwinia amylovora bv.4 assessed as growth inhibition after 10 min; assay type: functional; details: bv.4, 10 min
Erwinia amylovora [3] = assay: Bactericidal activity against Erwinia amylovora 295/93 assessed as growth inhibition applied as spray solution; assay type: functional, organism-based
Erwinia amylovora [4] = assay: Bactericidal activity against Erwinia amylovora 295/93 assessed as colony growth inhibition at 25 uM at pH 4.5 by plating assay in presence of 0.5 mg/l mushroom tyrosinase; assay type: functional, organism-based
[5] = Activity of Agaricus bisporus (mushroom) tyrosinase assessed as drug oxidation by photometric analysis; assay type: ADME
Erwinia amylovora [6] = assay: Bactericidal activity against Erwinia amylovora 295/93 assessed as colony growth inhibition at 25 uM at pH 7.2 by plating assay in presence of 0.5 mg/l mushroom tyrosinase; assay type: functional, organism-based
Erwinia amylovora [7] = assay: Bactericidal activity against Erwinia amylovora 295/93 assessed as growth inhibition at 10 uM preincubated for 1 hr with visible light by suspension culture assay; assay type: functional, organism-based
In short: (§2)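 1 mM stock in ethanol exposed for 1 h to bright sunlight (UV plus visible) or to sunlight behind a UV-blocking glass screen; dark-kept solution as control. Added at nominal 10 μM to growing E. amylovora suspension cultures; growth followed by OD600.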

Erwinia amylovora [8] = assay: Bactericidal activity against Erwinia amylovora 295/93 assessed as growth inhibition at 10 uM preincubated for 1 hr with UV/visible light by suspension culture assay; assay type: functional, organism-based; in short: as §2
Erwinia amylovora [9] = assay: Bactericidal activity against mixture of two strains of Erwinia amylovora 295/93 and 763 inoculated in Malus x domestica cv. Gala flowers assessed as prevention of infection at 0.01 mM applied two times at 2 hr after bacterial exposure measured after 8 to 10 days by In vitro flower inoculation assay; assay type: functional, 295/93/763
In short: (§3)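 Gala flowers (balloon stage, from greenhouse-forced potted trees) opened on 10% sucrose at 28 °C for 24 h, in series of 20. Each inoculated with 1 μL of a 1×10^7 CFU/mL mix of strains 295/93 and 763 on the styles. After 2 h, sprayed twice with 150 μL; water as negative control. Kept at 70% humidity and 22 °C, with a water-plus-fungicide spray at day 2. Infected flowers per series scored at 8–10 days; assay valid only if water controls reached ≥50% infection.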

Erwinia amylovora [10] = assay: Bactericidal activity against 2x10^8 CFU/mL Erwinia amylovora 295/93 cells assessed as late restarting of growth from surviving cells at <10 uM by suspension culture assay; assay type: functional, organism-based
Erwinia amylovora [11] = assay: Bactericidal activity against Erwinia amylovora 295/93 at 10 uM after 30 min; assay type: functional, organism-based
In short: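 Bactericidal versus bacteriostatic test: about 10^5 E. amylovora cells in suspension culture exposed to 10 μM for 30 min, then plated on King's B medium to check for surviving colonies.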

Escherichia coli = assay: Bactericidal activity against Escherichia coli assessed as growth inhibition at pH 7.2 by suspension culture assay; assay type: functional; in short: as §1
Pseudomonas fluorescens = assay: Bactericidal activity against Pseudomonas fluorescens A506 assessed as growth inhibition at pH 7.2 by suspension culture assay; assay type: functional; in short: as §1
Bacillus subtilis = assay: Bactericidal activity against Bacillus subtilis NCTC 10315 assessed as growth inhibition at pH 7.2 by suspension culture assay; assay type: functional; in short: as §1
[12] = system: Pectobacterium carotovorum; assay: Bactericidal activity against Pectobacterium carotovorum NCPB 312 assessed as growth inhibition at pH 7.2 by suspension culture assay; assay type: functional; in short: as §1
Erwinia piriflorinigrans = assay: Bactericidal activity against Erwinia piriflorinigrans 5888 assessed as growth inhibition at pH 7.2 by suspension culture assay; assay type: functional; in short: as §1
Pantoea agglomerans = assay: Bactericidal activity against Pantoea agglomerans 599 assessed as growth inhibition at pH 7.2 by suspension culture assay; assay type: functional; in short: as §1
Erwinia billingiae = assay: Bactericidal activity against Erwinia billingiae 6830 assessed as growth inhibition at pH 7.2 by suspension culture assay; assay type: functional; in short: as §1
Erwinia amylovora [13] = assay: Bactericidal activity against Erwinia amylovora 385R assessed as growth inhibition at pH 7.2 by suspension culture assay; assay type: functional; in short: as §1
Erwinia amylovora [14] = assay: Bactericidal activity against Erwinia amylovora 363 assessed as growth inhibition at pH 7.2 by suspension culture assay; assay type: functional; in short: as §1
Erwinia amylovora [15] = assay: Bactericidal activity against Erwinia amylovora 237R assessed as growth inhibition at pH 7.2 by suspension culture assay; assay type: functional; in short: as §1
Erwinia amylovora [16] = assay: Bactericidal activity against Erwinia amylovora 295/93 assessed as inhibition of bacterial growth under infection conditions in hrp gene expression inducing medium at pH 7.0 after overnight incubation by suspension culture assay; assay type: functional
In short: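 E. amylovora 295/93 started at OD600 0.2, 28 °C with shaking, OD600 followed. MIC = lowest concentration completely inhibiting growth after overnight incubation, beside solvent controls.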

Erwinia amylovora [17] = assay: Bactericidal activity against Erwinia amylovora 295/93 assessed as growth inhibition at pH 4.5 after overnight incubation by suspension culture assay; assay type: functional
In short: (§4)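 E. amylovora 295/93 grown in King's B medium brought to pH values between 4 and 8 with 1 M HCl or NaOH before sterilisation. Culture set to OD600 0.2, 28 °C, 200 rpm, OD600 monitored over time; solvent controls run in parallel.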

Erwinia amylovora [18] = assay: Bactericidal activity against Erwinia amylovora 295/93 assessed as growth inhibition at 2.5 uM at pH 4.0 to 8.0 by suspension culture assay; assay type: functional, organism-based; in short: as §4
Erwinia tasmaniensis = assay: Bactericidal activity against Erwinia tasmaniensis 37/10 assessed as growth inhibition at pH 7.2 by suspension culture assay; assay type: functional; in short: as §1
Erwinia pyrifoliae = assay: Bactericidal activity against Erwinia pyrifoliae 4171 assessed as growth inhibition at pH 7.2 by suspension culture assay; assay type: functional; in short: as §1
Erwinia amylovora [19] = assay: Bactericidal activity against Erwinia amylovora 894 assessed as growth inhibition at pH 7.2 by suspension culture assay; assay type: functional; in short: as §1
Erwinia amylovora [20] = assay: Bactericidal activity against Erwinia amylovora 893 assessed as growth inhibition at pH 7.2 by suspension culture assay; assay type: functional; in short: as §1
Erwinia amylovora [21] = assay: Bactericidal activity against Erwinia amylovora 872 assessed as growth inhibition at pH 7.2 by suspension culture assay; assay type: functional; in short: as §1
Erwinia amylovora [22] = assay: Bactericidal activity against Erwinia amylovora 871 assessed as growth inhibition at pH 7.2 by suspension culture assay; assay type: functional; in short: as §1
Erwinia amylovora [23] = assay: Bactericidal activity against Erwinia amylovora 846 assessed as growth inhibition at pH 7.2 by suspension culture assay; assay type: functional; in short: as §1
Erwinia amylovora [24] = assay: Bactericidal activity against Erwinia amylovora 797 assessed as growth inhibition at pH 7.2 by suspension culture assay; assay type: functional; in short: as §1
Erwinia amylovora [25] = assay: Bactericidal activity against Erwinia amylovora 793 assessed as growth inhibition at pH 7.2 by suspension culture assay; assay type: functional; in short: as §1
Erwinia amylovora [26] = assay: Bactericidal activity against Erwinia amylovora 792 assessed as growth inhibition at pH 7.2 by suspension culture assay; assay type: functional; in short: as §1
Erwinia amylovora [27] = assay: Bactericidal activity against Erwinia amylovora 782 assessed as growth inhibition at pH 7.2 by suspension culture assay; assay type: functional; in short: as §1
Erwinia amylovora [28] = assay: Bactericidal activity against Erwinia amylovora 657 assessed as growth inhibition at pH 7.2 by suspension culture assay; assay type: functional; in short: as §1
Erwinia amylovora [29] = assay: Bactericidal activity against Erwinia amylovora 627 assessed as growth inhibition at pH 7.2 by suspension culture assay; assay type: functional; in short: as §1
Erwinia amylovora [30] = assay: Bactericidal activity against Erwinia amylovora 562 assessed as growth inhibition at pH 7.2 by suspension culture assay; assay type: functional; in short: as §1
Erwinia amylovora [31] = assay: Bactericidal activity against Erwinia amylovora 513 assessed as growth inhibition at pH 7.2 by suspension culture assay; assay type: functional; in short: as §1
Erwinia amylovora [32] = assay: Bactericidal activity against mixture of two strains of Erwinia amylovora 295/93 and 763 inoculated in Malus x domestica cv. Gala flowers assessed as prevention of infection at 0.06% applied two times at 2 hr after bacterial exposure measured after 8 to 10 days by In vitro flower inoculation assay; assay type: functional, 295/93/763; in short: as §3

SMILES: CC1=C(C)C(=O)C(C)=C(C)C1=O
- MIC (Erwinia amylovora [1]): inactive

SMILES: COc1cc(O)c2c(c1)C(=O)c1cc(C)cc(O)c1C2=O
- MIC (Erwinia amylovora [1]): inactive

SMILES: Cc1cc(O)c2c(c1)C(=O)c1cc(O)cc(O)c1C2=O
- MIC (Erwinia amylovora [1]): inactive

SMILES: Cc1cc(O)c2c(c1)C(=O)c1cccc(O)c1C2=O
- MIC (Erwinia amylovora [1]): inactive

SMILES: O=C(O)c1cc(O)c2c(c1)C(=O)c1cccc(O)c1C2=O
- MIC (Erwinia amylovora [1]): inactive

SMILES: O=C1C(O)=C(C2=C(O)C(=O)c3ccccc3C2=O)C(=O)c2ccccc21
- MIC (Erwinia amylovora [1]): inactive

SMILES: O=C1c2cccc(O)c2C(=O)c2c(O)cc(CO)cc21
- MIC (Erwinia amylovora [1]): inactive

SMILES: O=C1c2ccccc2C(=O)c2c1cc(S(=O)(=O)O)c(O)c2O
- MIC (Erwinia amylovora [1]): inactive

SMILES: O=C1c2ccccc2C(=O)c2c1ccc(O)c2O
- MIC (Erwinia amylovora [1]): inactive

SMILES: O=C1c2ccccc2C(=O)c2ccccc21
- MIC (Erwinia amylovora [1]): inactive

SMILES: O=C1C=CC(=O)C=C1 [BENZOQUINONE]
- MIC (Erwinia amylovora [2]): 10 µM (≈ 1.08 µg/mL)
- MIC (Erwinia amylovora [1]): 100 µM (≈ 10.8 µg/mL)

SMILES: O=C1C=CC(=O)c2c(O)cccc21 [JUGLONE]
- growth inhibition (GI) (Erwinia amylovora [3]): Active
- growth inhibition (GI) (Erwinia amylovora [4]): Active
- Activity [5]: Active
- growth inhibition (GI) (Erwinia amylovora [6]): inactive
- growth inhibition (GI) (Erwinia amylovora [7]): Active
- growth inhibition (GI) (Erwinia amylovora [8]): inactive
- Efficacy (Erwinia amylovora [9]): 67%
- Activity (Erwinia amylovora [10]): Active
- Activity (Erwinia amylovora [11]): Active
- MIC (Escherichia coli): 1000 µM (≈ 174 µg/mL)
- MIC (Pseudomonas fluorescens): > 1000 µM
- MIC (Bacillus subtilis): 50 µM (≈ 8.71 µg/mL)
- MIC [12]: 500 µM (≈ 87.1 µg/mL)
- MIC (Erwinia piriflorinigrans): 500 µM (≈ 87.1 µg/mL)
- MIC (Pantoea agglomerans): 500 µM (≈ 87.1 µg/mL)
- MIC (Erwinia billingiae): 1000 µM (≈ 174 µg/mL)
- MIC (Erwinia amylovora [13]): 10 µM (≈ 1.74 µg/mL)
- MIC (Erwinia amylovora [14]): 20 µM (≈ 3.48 µg/mL)
- MIC (Erwinia amylovora [15]): 10 µM (≈ 1.74 µg/mL)
- MIC (Erwinia amylovora [16]): 5 µM (≈ 0.871 µg/mL)
- MIC (Erwinia amylovora [17]): 2.5 µM (≈ 0.435 µg/mL)
- growth inhibition (GI) (Erwinia amylovora [18]): inactive
- MIC (Erwinia amylovora [1]): 10 µM (≈ 1.74 µg/mL)
- MIC (Erwinia tasmaniensis): 500 µM (≈ 87.1 µg/mL)
- MIC (Erwinia pyrifoliae): 20 µM (≈ 3.48 µg/mL)
- MIC (Erwinia amylovora [19]): 10 µM (≈ 1.74 µg/mL)
- MIC (Erwinia amylovora [20]): 10 µM (≈ 1.74 µg/mL)
- MIC (Erwinia amylovora [21]): 20 µM (≈ 3.48 µg/mL)
- MIC (Erwinia amylovora [22]): 10 µM (≈ 1.74 µg/mL)
- MIC (Erwinia amylovora [23]): 20 µM (≈ 3.48 µg/mL)
- MIC (Erwinia amylovora [24]): 20 µM (≈ 3.48 µg/mL)
- MIC (Erwinia amylovora [25]): 10 µM (≈ 1.74 µg/mL)
- MIC (Erwinia amylovora [26]): 10 µM (≈ 1.74 µg/mL)
- MIC (Erwinia amylovora [27]): 10 µM (≈ 1.74 µg/mL)
- MIC (Erwinia amylovora [28]): 10 µM (≈ 1.74 µg/mL)
- MIC (Erwinia amylovora [29]): 20 µM (≈ 3.48 µg/mL)
- MIC (Erwinia amylovora [30]): 10 µM (≈ 1.74 µg/mL)
- MIC (Erwinia amylovora [31]): 10 µM (≈ 1.74 µg/mL)

SMILES: O=C1C=C(O)C(=O)c2ccccc21 [LAWSONE]
- MIC (Erwinia amylovora [1]): 2500 µM (≈ 435 µg/mL)

SMILES: CC1=CC(=O)c2ccccc2C1=O [MENADIONE]
- MIC (Erwinia amylovora [1]): 250 µM (≈ 43 µg/mL)

SMILES: O=C1C=CC(=O)c2c(O)ccc(O)c21 [NAPHTHAZALIN]
- MIC (Erwinia amylovora [1]): 10 µM (≈ 1.9 µg/mL)

SMILES: CC1=CC(=O)c2c(O)cccc2C1=O [PLUMBAGIN]
- MIC (Erwinia amylovora [1]): 100 µM (≈ 18.8 µg/mL)

SMILES: CC(C)=CC[C@@H](O)C1=CC(=O)c2c(O)ccc(O)c2C1=O [SHIKONIN]
- MIC (Erwinia amylovora [1]): 100 µM (≈ 28.8 µg/mL)

SMILES: CN[C@@H]1[C@H](O[C@H]2[C@H](O[C@H]3[C@H](O)[C@@H](O)[C@H](N=C(N)N)[C@@H](O)[C@@H]3N=C(N)N)O[C@@H](C)[C@]2(O)C=O)O[C@@H](CO)[C@H](O)[C@H]1O [STREPTOMYCIN]
- Efficacy (Erwinia amylovora [32]): 75%
- MIC (Erwinia amylovora [1]): 10 µM (≈ 5.82 µg/mL)
